Test results as given in ChEMBL document CHEMBL4311952, “Discovery and Development of a Series of Pyrazolo[3,4-d]pyridazinone Compounds as the Novel Covalent Fibroblast Growth Factor Receptor Inhibitors by the Rational Drug Design” (J Med Chem, 2019).
In brackets after ≈: the same amount, converted by molar mass.

Tests used:
[1] = Kinetic solubility of the compound in pH 7.4 PBS by nephelometric method; type: physicochemical; conditions: read-out: Kinetic_solubility
[2] = Half life in mouse liver microsomes at 0.1 uM in presence of NADPH by LC-MS/MS analysis; type: ADME, Microsome; conditions: for half-life at 0.1 µM: liver microsomes
Outline: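 Mouse liver microsomes at 0.33 mg/mL protein with 5 mM MgCl2, 0.1 μM compound, 1 mM NADPH, 0.1 M Tris/HCl pH 7.4, final DMSO 0.01%. Pre-warmed 10 min at 37 °C, started with NADPH. Sampled at 0, 7, 17, 30 and 60 min, quenched with methanol, analysed by LC-MS/MS in duplicate. T1/2 = -0.693/k from first-order consumption.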

[3] = Tmax in Sprague-Dawley rat at 10 mg/kg, iv by LC-MS/MS analysis; type: ADME, organism-based; conditions: in vivo
Outline: (§1)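 SD rats dosed in 5% DMSO + 5% Tween-80 in 90% saline, IV 10 mg/kg, PO 20 mg/kg or IP 20 mg/kg; blood collected and centrifuged to plasma, which was deproteinized with methanol containing internal standard, diluted and re-centrifuged; concentrations by LC/MS/MS.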

[4] = Cmax in Sprague-Dawley rat at 10 mg/kg, iv by LC-MS/MS analysis; type: ADME, organism-based; design: dose 10 mg/kg, route intravenous; conditions: in vivo
Outline: (§2)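 SD rats dosed IV 10 mg/kg, PO 20 mg/kg or IP 20 mg/kg in 5% DMSO + 5% Tween-80 in 90% saline. Blood collected after dosing and spun to plasma. Plasma deproteinized with methanol containing internal standard, centrifuged, diluted with methanol and spun again. Compound in supernatant quantified by LC/MS/MS.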

[5] = AUC (0 to t) in Sprague-Dawley rat at 10 mg/kg, iv by LC-MS/MS analysis; type: ADME, organism-based; conditions: in vivo; outline: as §2
[6] = AUC (0 to infinity) in Sprague-Dawley rat at 10 mg/kg, iv by LC-MS/MS analysis; type: ADME, organism-based; design: dose 10 mg/kg, time infinity, route intravenous; conditions: in vivo; outline: as §2
[7] = MRT in Sprague-Dawley rat at 10 mg/kg, iv by LC-MS/MS analysis; type: ADME, organism-based; conditions: in vivo; outline: as §1
[8] = Half life in Sprague-Dawley rat at 10 mg/kg, iv by LC-MS/MS analysis; type: ADME, organism-based; conditions: in vivo; outline: as §2
[9] = Clearance in Sprague-Dawley rat at 10 mg/kg, iv by LC-MS/MS analysis; type: ADME, organism-based; conditions: in vivo; outline: as §2
[10] = Tmax in Sprague-Dawley rat at 20 mg/kg, po by LC-MS/MS analysis; type: ADME, organism-based; conditions: in vivo; outline: as §1
[11] = Cmax in Sprague-Dawley rat at 20 mg/kg, po by LC-MS/MS analysis; type: ADME, organism-based; design: dose 20 mg/kg, route oral; conditions: in vivo; outline: as §2
[12] = AUC (0 to t) in Sprague-Dawley rat at 20 mg/kg, po by LC-MS/MS analysis; type: ADME, organism-based; conditions: in vivo; outline: as §2
[13] = AUC (0 to infinity) in Sprague-Dawley rat at 20 mg/kg, po by LC-MS/MS analysis; type: ADME, organism-based; design: dose 20 mg/kg, route oral, time infinity; conditions: in vivo; outline: as §2
[14] = MRT in Sprague-Dawley rat at 20 mg/kg, po by LC-MS/MS analysis; type: ADME, organism-based; conditions: in vivo; outline: as §1
[15] = Half life in Sprague-Dawley rat at 20 mg/kg, po by LC-MS/MS analysis; type: ADME, organism-based; conditions: in vivo; outline: as §2
[16] = Oral bioavailability in Sprague-Dawley rat at 20 mg/kg by LC-MS/MS analysis; type: ADME, organism-based; conditions: in vivo; outline: as §1
[17] = Stability in rat blood assessed as parent compound remaining at 5 uM measured after 5 hrs by LC-MS/MS analysis; type: ADME, tissue-based; conditions: read-out: Stability
Outline: (§3)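 Compound at 5 μM in fresh rat blood at 37 °C; samples at 0, 0.5, 1.0, 2.0 and 5.0 h, stopped by methanol protein precipitation; percentage of residual parent measured by LC-MS/MS.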

[18] = Volume of distribution at steady state in Sprague-Dawley rat at 10 mg/kg, iv by LC-MS/MS analysis; type: ADME, organism-based; conditions: in vivo; outline: as §1
[19] = Tmax in Sprague-Dawley rat at 20 mg/kg, ip by LC-MS/MS analysis; type: ADME, organism-based; conditions: in vivo; outline: as §1
[20] = Cmax in Sprague-Dawley rat at 20 mg/kg, ip by LC-MS/MS analysis; type: ADME, organism-based; design: dose 20 mg/kg, route intraperitoneal; conditions: in vivo; outline: as §2
[21] = AUC (0 to t) in Sprague-Dawley rat at 20 mg/kg, ip by LC-MS/MS analysis; type: ADME, organism-based; conditions: in vivo; outline: as §2
[22] = AUC (0 to infinity) in Sprague-Dawley rat at 20 mg/kg, ip by LC-MS/MS analysis; type: ADME, organism-based; design: dose 20 mg/kg, time infinity, route intraperitoneal; conditions: in vivo; outline: as §2
[23] = MRT in Sprague-Dawley rat at 20 mg/kg, ip by LC-MS/MS analysis; type: ADME, organism-based; conditions: in vivo; outline: as §1
[24] = Half life in Sprague-Dawley rat at 20 mg/kg, ip by LC-MS/MS analysis; type: ADME, organism-based; conditions: in vivo; outline: as §2
[25] = Drug metabolism in mouse liver microsomes at 3 uM measured after 180 mins by UPLC-UV/Q-TOF MS analysis; type: ADME, Microsome; conditions: 3 h
[26] = Drug metabolism in human liver microsomes assessed as oxidation at 3 uM measured after 180 mins by UPLC-UV/Q-TOF MS analysis; type: ADME, Microsome; conditions: 3 h
[27] = Drug metabolism in monkey liver microsomes assessed as oxidation at 3 uM measured after 180 mins by UPLC-UV/Q-TOF MS analysis; type: ADME, Macaca mulatta, Microsome; conditions: rhesus monkey, 3 h
[28] = Drug metabolism in dog liver microsomes assessed as oxidation at 3 uM measured after 180 mins by UPLC-UV/Q-TOF MS analysis; type: ADME, Canis lupus familiaris, Microsome; conditions: 3 h
[29] = Drug metabolism in rat liver microsomes assessed as oxidation at 3 uM measured after 180 mins by UPLC-UV/Q-TOF MS analysis; type: ADME, Microsome; conditions: 3 h
[30] = Drug metabolism in mouse liver microsomes assessed as oxidation at 3 uM measured after 180 mins by UPLC-UV/Q-TOF MS analysis; type: ADME, Microsome; conditions: 3 h
[31] = Drug metabolism in human liver microsomes assessed as amino demethylation at 3 uM measured after 180 mins by UPLC-UV/Q-TOF MS analysis; type: ADME, Microsome; conditions: 3 h
[32] = Drug metabolism in monkey liver microsomes assessed as amino demethylation at 3 uM measured after 180 mins by UPLC-UV/Q-TOF MS analysis; type: ADME, Macaca mulatta, Microsome; conditions: rhesus monkey, 3 h
[33] = Drug metabolism in dog liver microsomes assessed as amino demethylation at 3 uM measured after 180 mins by UPLC-UV/Q-TOF MS analysis; type: ADME, Canis lupus familiaris, Microsome; conditions: 3 h
[34] = Drug metabolism in rat liver microsomes assessed as amino demethylation at 3 uM measured after 180 mins by UPLC-UV/Q-TOF MS analysis; type: ADME, Microsome; conditions: 3 h
Outline: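 Human, mouse, rat, dog or monkey liver fractions (1.0×10^6 cells/mL) in William's medium E (pH 7.4) with 3.0 μM substrate, 37 °C for 180 min. Stopped with equal volume ice-cold acetonitrile. Duplicates pooled per species, spun, dried under nitrogen, reconstituted in acetonitrile/water 10:90. Metabolites profiled by UPLC-UV/Q-TOF MS.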

[35] = Drug metabolism in mouse liver microsomes assessed as amino demethylation at 3 uM measured after 180 mins by UPLC-UV/Q-TOF MS analysis; type: ADME, Microsome; conditions: 3 h
[36] = Stability in rat blood at 5 uM measured after 5 hrs by LC-MS/MS analysis; type: ADME, tissue-based; outline: as §3

Structure (SMILES): CC(=O)c1ccccc1O
- solubility kinetic [1]: 50 µM (≈ 6.81 µg/mL)

Structure (SMILES): C=CC(=O)Nc1ccc(-n2nc3c(=O)[nH]nc(N)c3c2-c2oc3ccc(C)cc3c2C)cc1
- solubility kinetic [1]: 20 µM (≈ 8.81 µg/mL)
- half-life at 0.1 µM [2]: 0.517 h
- Tmax [3]: 4.98 min
- Cmax [4]: 1880 ng/mL
- AUC(0-t) [5]: 1090 ng·h/mL
- AUC(0-inf) [6]: 1270 ng·h/mL
- MRT ([7]; Sprague-Dawley, read-out: MRT): 5.04 h
- half-life [8]: 6.25 h
- clearance ([9]; Sprague-Dawley): 143 mL/min/kg
- Tmax [10]: 0.861 h
- Cmax [11]: 12.9 ng/mL
- AUC(0-t) [12]: 6.4 ng·h/mL
- AUC(0-inf) [13]: 6.4 ng·h/mL
- MRT [14]: 2.17 h
- half-life [15]: 1.77 h
- bioavailability [16]: 0.29%

Structure (SMILES): Cc1ccc2oc(-c3c4c(N)n[nH]c(=O)c4nn3-c3ccc(NC(=O)/C=C/CN4CCOCC4)cc3)c(C)c2c1
- solubility kinetic [1]: 50 µM (≈ 27 µg/mL)

Structure (SMILES): Cc1c(-c2c3c(N)n[nH]c(=O)c3nn2-c2ccc(NC(=O)/C=C/CN(C)C)cc2)oc2ccc(Br)cc12
- solubility kinetic [1]: 50 µM (≈ 28.1 µg/mL)

Structure (SMILES): Cc1c(-c2c3c(N)n[nH]c(=O)c3nn2-c2ccc(NC(=O)/C=C/CN(C)C)cc2)oc2ccc(Cl)cc12
- solubility kinetic [1]: 200 µM (≈ 104 µg/mL)
- t1/2 ([2]; microsomes, 0.1 µM): 1.72 h
- remaining at 5 h, 5 µM [17]: 20%
- AUC(0-t) [5]: 4310 ng·h/mL
- AUC(0-inf) [6]: 4410 ng·h/mL
- MRT [7]: 1.64 h
- half-life [8]: 8.55 h
- CL [9]: 37.8 mL/min/kg
- Vdss [18]: 28 L/kg
- Tmax [10]: 0.5 h
- Cmax [11]: 7.3 ng/mL
- AUC(0-t) [12]: 32.6 ng·h/mL
- AUC(0-inf) [13]: 51.5 ng·h/mL
- MRT [14]: 7.33 h
- half-life [15]: 21.6 h
- bioavailability [16]: 0%
- Tmax [19]: 0.5 h
- Cmax [20]: 5040 ng/mL
- AUC(0-t) [21]: 16800 ng·h/mL
- AUC(0-inf) [22]: 17000 ng·h/mL
- MRT [23]: 3.3 h
- half-life [24]: 4.63 h
- Drug metabolism [25]: 20%
- Drug metabolism [26]: Metabolite_Detected
- Drug metabolism [27]: Metabolite_Detected
- Drug metabolism [28]: Metabolite_Detected
- Drug metabolism [29]: Metabolite_Detected
- Drug metabolism [30]: Metabolite_Detected
- Drug metabolism [31]: Metabolite_Detected
- Drug metabolism [32]: Metabolite_Detected
- Drug metabolism [33]: Metabolite_Detected
- Drug metabolism [34]: Metabolite_Detected
- Drug metabolism [35]: Metabolite_Detected

Structure (SMILES): Cc1ccc2oc(-c3c4c(N)n[nH]c(=O)c4nn3-c3ccc(NC(=O)/C=C/CN(C)C)cc3)c(C)c2c1
- solubility kinetic [1]: 50 µM (≈ 24.9 µg/mL)
- half-life at 0.1 µM [2]: 1.05 h
- Stability [36]: Stable

Structure (SMILES): C=CC(=O)Nc1ccc(-n2nc3c(=O)[nH]nc(N)c3c2-c2oc3ccc(Cl)cc3c2C)cc1
- solubility kinetic [1]: 20 µM (≈ 9.22 µg/mL)
- half-life at 0.1 µM [2]: 0.483 h

Structure (SMILES): CC(=O)c1cc(Br)ccc1O
- solubility kinetic [1]: 50 µM (≈ 10.8 µg/mL)
